Bioassay records (PubChem BioAssay)
A1 inh: caspase 3/7 activation in MEF A1-2A-BIM cells, primary screen, A1 inhibitor project, cell-based, luminescence, HTS | AID 2462, 2010 | actives 0.066% (n = 330,000) | caspase activation, % (no concentration beside the values) | Caspase-Glo 3/7 luminescence, 3 h; percent of clofoctol response, vehicle zero;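 active = over half of replicate activation scores above 10%, or exactly half above 10 with the replicate mean above 10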
MsrA inhibitor: bovine MsrA enzyme inhibitors, primary screen, biochemical, absorbance, HTS. inhibition, % at 15.5 µM. Methionine sulfoxide reductase A (Bos taurus). AID 651718, 2012. actives 0.75% (n = 360,000). purified bovine MsrA, absorbance read-out;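 also: 0% = vehicle wells with enzyme and 100% = reference inhibitor wells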
proCasp3 act: activators of human procaspase-3 D3A mutant, primary screen, biochemical, absorbance, PC-3 D3A mutant, single concentration; actives 0.11% (n = 330,000); activation, % at 8.5 µM; recombinant procaspase-3 D3A, Ac-DEVD-pNA absorbance 405 nm; AID 463141, 2010; Caspase-3 (Homo sapiens), P42574;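 active = activation above the mean of all tested compounds plus 3 SD, cut at about 21% in these data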;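 also: 0% = DMSO alone and 100% = DMSO wells spiked with extra 5 µM PC-3 D3A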
Target sequence (P42574 whole entry D9A/D28A/D175A): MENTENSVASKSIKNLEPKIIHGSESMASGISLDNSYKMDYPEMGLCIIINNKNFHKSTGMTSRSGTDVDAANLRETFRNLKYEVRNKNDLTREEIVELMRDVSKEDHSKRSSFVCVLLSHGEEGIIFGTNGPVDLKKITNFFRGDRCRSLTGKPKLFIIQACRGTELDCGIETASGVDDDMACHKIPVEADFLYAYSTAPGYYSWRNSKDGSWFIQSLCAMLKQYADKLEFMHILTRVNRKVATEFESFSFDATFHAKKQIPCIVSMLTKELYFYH
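Assay system – Procaspase-3 D3A mutant, all three cleavage aspartates alanine · Controls – DMSO-only low control, 5 µM PC-3 D3A high control · Schedule – 1 h compound preincubation, 2 h substrate hydrolysis at 25 °C · Signal – 405 nm absorbance of p-nitroaniline, reads at 0 and 120 min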
proCasp7 act: procaspase-7 activators, primary screen, counter-screen for procaspase-3 activator project, biochemical, absorbance, HTS, human; actives 0.093% (n = 330,000); recombinant procaspase-7, Ac-DEVD-pNA absorbance 405 nm; D23A/D198A/D206A triple mutant, cannot self-cleave; scale: DMSO 0, 5 µM enzyme 100; activation, % at 8.5 µM;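 active = percent activation above the screen-wide mean plus 3 SD, cut at about 25% in these data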
Target sequence (P55210 whole entry D23A/D198A/D206A): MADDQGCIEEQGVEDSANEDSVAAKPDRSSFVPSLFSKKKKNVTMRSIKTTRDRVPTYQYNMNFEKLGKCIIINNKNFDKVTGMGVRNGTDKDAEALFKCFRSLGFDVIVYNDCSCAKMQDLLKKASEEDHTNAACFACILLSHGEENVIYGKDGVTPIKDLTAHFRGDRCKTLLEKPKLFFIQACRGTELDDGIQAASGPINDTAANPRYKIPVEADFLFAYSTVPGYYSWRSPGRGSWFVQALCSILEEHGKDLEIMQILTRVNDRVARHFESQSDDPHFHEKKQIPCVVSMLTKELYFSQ
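Material: Procaspase-7 triple mutant (PC-7 D3A) | Quantity: 2 µM procaspase-7 mutant as dispensed | Reagent: DEVD-pNA substrate | Times: 1 h preincubation, 2 h reaction | Technique: 405 nm absorbance of p-nitroaniline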
bovine MsrA act: bovine MsrA enzyme activators, primary screen, biochemical, absorbance, HTS | activation, % at 10.6 µM | Methionine sulfoxide reductase A (Bos taurus) | purified bovine MsrA, absorbance read-out | AID 602163, 2012 | actives 0.3% (n = 360,000); in the data active = activation above about 7.5%;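 also: 0% = vehicle and 100% = reference activator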
MsrA inh confirm: bovine MsrA inhibitors, retest, confirmation, biochemical, absorbance, HTS; shares compounds with MsrA inhibitor; purified bovine MsrA, absorbance read-out; inhibition, % at 15.5 µM; actives 41% (n = 2,300);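 also: coupled to thioredoxin reductase with NADPH and selenocystamine and DMSO as substrate; 0% = vehicle only and 100% = full effect of reference inhibitor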
Numbers without * were called inactive; nt = no result given. Compounds with a hit are over-represented: about 1.2% of the library has one in this group of screens. Rule as the data show it, unless noted: active = inhibition above about 4.5%; inactive = the rest.

SMILES	A1 inh	MsrA inhibitor	proCasp3 act	proCasp7 act	bovine MsrA act	MsrA inh confirm
Nc1ccccc1-c1nc2ccccc2s1	-2.6	1.7	-6.9	-2.7	-6.0	nt
Cc1cc(O)cc(=O)n1-c1cc(C(F)(F)F)cc(C(F)(F)F)c1	nt	0.1	nt	nt	nt	nt
COC(=O)c1cc2c(c3c4ccccc4n(S(=O)(=O)c4cccc(C)c4)c13)C(=O)N(Cc1ccc(N(C)C)cc1)C2	nt	0.6	nt	nt	nt	nt
O=C(N/N=C/c1ccc[nH]1)c1ccc(O)cc1	0.2	5.3*	2.3	5.2	-3.1	3.6
CC(Sc1nnc(CN2CCCC2)n1Cc1ccccc1)C(=O)Nc1ccc(F)cc1Cl (configuration not stated)	nt	-0.1	nt	nt	0.8	nt
COc1ccc(/C=N/NC(=O)c2cc(-c3ccccc3)nc3ccccc23)c(C(=O)O)c1OC	-2.5	4.7*	6.9	13.3	-3.7	2.4
CCN(CC)c1ccc(/C=N/NC(=O)c2ccco2)cc1	-5.6	5.2*	-2.4	6.8	-7.0	4.5
COCCNC(=O)/C(C#N)=C/C=C/c1ccccc1	0.2	7.1*	-0.7	3.8	-3.9	5.3*
COc1cc(/C=N/NC(=O)c2cc(-c3ccc4c(c3)OCO4)n[nH]2)ccc1O	-0.2	5.5*	2.9	-2.2	-11.2	3.3
O=C1NC(=O)/C(=C/c2ccc(O)cc2)S1	-5.8	4.9*	3.8	0.2	-6.2	4.6*
COc1ccc(CC(=O)N2CCN(c3ccc(C4=NNC(=O)CC4C)cc3)CC2)cc1 (configuration not stated)	0.2	4.8*	3.6	15.6	-2.7	1.9
O=C(O)c1ccc(NC2=C/C(=N/S(=O)(=O)c3ccccc3)c3ccccc3C2=O)cc1	nt	65.4*	nt	nt	-1.6	62.8*
COc1ccc(-c2cc3ccc(OCc4nn[nH]n4)cc3oc2=O)cc1OC	-7.4	6.5*	-4.8	11.5	-5.2	4.0
CC(=O)Nc1ccc(S(=O)(=O)C(C#N)c2nc3ccccc3nc2NCCO)cc1 (configuration not stated)	0.6	3.6	2.1	-0.1	-6.0	nt
COc1cc(/C=C(\C#N)C(=O)NCC2CCCO2)ccc1OCC(=O)O (configuration not stated)	1.2	5.5*	1.9	-3.3	-5.7	4.3
O=C(C1=C(O)C(=O)N(CCOCCO)C1c1cccc([N+](=O)[O-])c1)c1cccs1 (configuration not stated)	0.5	5.0*	-6.0	-13.0	-8.3	3.8
COCOc1ccc(-c2ncc(OC)nc2NC(=O)c2cc(C)oc2C)cc1	nt	1.0	nt	nt	-3.0	nt
COc1ccc(/C=[N+](\[O-])C2N(c3ccccc3)C(=S)SC2(C)C)cc1OC (configuration not stated)	-1.7	5.0*	6.0	1.0	-4.8	3.0
Cc1nc2ccccn2c1C(=O)N/N=C/c1ccc([N+](=O)[O-])cc1	0.3	nt	-0.2	6.1	nt	nt
Cc1cc2n(c(=O)c1C#N)CCCN2c1ccccc1	0.5	6.1*	-4.4	-3.9	-13.7	4.5*
CCOC(=O)N(C)C[C@H]1OCc2cn(nn2)CCCC(=O)N([C@@H](C)CO)C[C@@H]1C	nt	-0.4	nt	nt	nt	nt
c1csc(-c2nnc(-c3ccc(N4CCOCC4)cc3)o2)c1	-1.3	5.2*	2.8	6.3	-3.3	3.9
COc1ccc(-c2cc(=O)c3cccc(CC(=O)O)c3o2)cc1	nt	5.0*	nt	nt	nt	4.6*
O=C(N/N=C\C=C\c1ccc2c(c1)OCO2)c1cccnc1	-0.4	8.0*	-7.3	-1.0	-14.7	5.7*
Cc1nc(N2CCOCC2)sc1C=O	-0.4	6.6*	7.2	1.7	-6.9	3.6
SMILES	A1 inh	MsrA inhibitor	proCasp3 act	proCasp7 act	bovine MsrA act	MsrA inh confirm
Cc1ccccc1-c1n[nH]c(=S)n1/N=C/C=C/c1ccco1	0.4	4.7*	-9.8	-34.8	-0.3	4.5
CC1(C)CC(N2CCN(CCO)CC2)=CC(=S)N1	0.3	5.8*	3.8	6.1	-0.2	6.1*
O=C(NN=Cc1ccc(O)cc1)C(=O)NN=Cc1ccc(O)cc1	nt	6.1*	nt	nt	0.1	1.9
CCNc1ccc(S(N)(=O)=O)cc1[N+](=O)[O-]	0.9	2.6	-7.0	-15.3	-3.2	nt
Cc1cc(C)c(N=Cc2c(O)c3ccccc3oc2=O)c(C)c1	0.1	0.4	-1.6	10.6	-3.0	nt
COc1ccccc1C(=O)NC1CCCCN(C)C1=O (configuration not stated)	nt	-0.2	nt	nt	nt	nt
O=C(CSc1nnc(CCc2ccccc2)n1-c1ccc(Cl)cc1)NCc1ccccc1	0.4	1.6	13.8	4.3	0.3	nt
COC(=O)c1cc2c(c3c4cc(F)ccc4n(C(=O)c4ccccc4)c13)C(=O)N(C1CCCCC1)C2	nt	1.2	nt	nt	nt	nt
COc1ccc(CNC(=O)[C@@H](Cc2ccccc2)NC(=O)[C@H]2O[C@@H](n3cnc4c(=O)[nH]c(N)nc43)[C@H](O)[C@@H]2O)cc1	nt	-0.2	nt	nt	nt	nt
COc1ccc(C2CC(=O)C(c3ccc(C#N)cc3)=CN2Cc2ccccc2)cc1 (configuration not stated)	nt	2.9	nt	nt	nt	nt
O=C(Nc1ccc2oc(-c3ccncc3)nc2c1)c1cccs1	-0.5	0.8	-1.8	5.9	0.6	nt
COc1ccc(CN(Cc2ccc(OC)cc2)S(=O)(=O)c2ccc(-n3cnnn3)c(C)c2)cc1	-0.7	0.1	5.1	0.5	0.8	nt
C=CCCC1CN(Cc2ccc(OC)cc2)S(=O)(=O)c2c(Oc3cc(C)c(C)c(C)c3)cccc2O1 (configuration not stated)	nt	-0.3	nt	nt	nt	nt
Cc1ccc(C2=NS(=O)(=O)N(C)C(C(=O)NCc3ccccn3)=C2)cc1	0.3	5.2*	4.2	3.6	2.3	2.4
Nc1ccc(C(=O)N/N=C2\CCCc3c2[nH]c2ccccc32)cc1	0.4	5.3*	-5.1	-1.4	-5.8	7.1*
O=[N+]([O-])c1ccc(N/N=C2\CC3CC=CC23)c([N+](=O)[O-])c1 (configuration not stated)	0.5	5.6*	-1.9	-10.0	-8.2	4.2
O=C(NC(=S)Nc1ccccc1Cl)C1CC1	-0.7	7.0*	0.2	4.5	-6.4	4.5
Cc1c(C(=O)N(C)C)sc2nc(-c3ccccn3)[nH]c(=O)c12	-0.4	5.8*	-23.0	-11.9	-5.6	3.1
COC(=O)CSc1nc(N2CCOCC2)c2c(c1C#N)CCCC2	0.2	8.2*	17.0	11.9	-1.6	6.9*
O=c1[nH]c(=S)c2c(n1-c1ccccc1)CCC2	0.0	5.8*	-2.6	0.2	-5.9	3.4
